This is an account of results in article PMC5933005 (Dalton Transactions (Cambridge, England : 2003), 2018).

Like-named read-outs stand apart in the source and are kept apart here.

Data set [1] is described as follows: Biotransformation / kinetic inertness in whole human blood by RP-ICP-MS. It is filed as in vitro ADME. The conditions noted are these: 37 °C; for stability of parent compound in whole human blood: 24 h incubation; for platinum(II) metabolites detected in whole human blood: after 24 h incubation. In a few lines: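 Fresh human blood spiked with test compound was extracted in one of two ways: ice-cold acetonitrile with vortexing, sonication and centrifugation, or 0.1% formic acid, dry-ice freeze/sonication thaw, then 25% TCA precipitation. Supernatants were 0.45 μm filtered, diluted 1:5 in 50 mM ammonium formate (pH 6.0) and held at 4 °C. Species were separated by C18 RP-ICP-MS in triplicate, with a platinum(IV) reference QC for normalisation. Half-life came from a first-order fit.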

The format of data set [2] is in vitro ADME, human. Conditions: for proportion of platinum found in blood cells: after 2 h, ~10 μM in whole human blood, 37 °C. In short, it runs like this:
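Fresh heparinised human whole blood was spiked from a 1 mM aqueous stock to a final ~10 μM and incubated at 37 °C for 0, 0.5, 1, 2 and 24 h. It was centrifuged for 10 min at 2000 rcf in a 4 °C rotor. Plasma and cell fractions were microwave-digested in 25% nitric acid at 200 °C, and Pt was measured by ICP-MS. Values were normalised to haematocrit (47%) and fraction density, and the rate constant came from an exponential fit.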

In data set [3] the test system is SW480 (colon carcinoma) cells. The conditions noted are these: 2 h exposure; cited from earlier work.
The subject of data set [4] is murine colon cancer model CT-26. The conditions noted are these: i.p. and p.o. administration; cited from earlier work.
Data set [5] has as its system leukemia L1210 mouse model. The conditions noted are these: cited from earlier work.
For data set [6] the following is noted: whole human blood in vitro; cited from earlier work.
For data set [7] the following is noted: 15 min after oral administration; cited from earlier work.
The mark [8] stands for this setting: kinetic model, exponential kinetics, whole human blood.

As for `CC(=O)[O][Pt]1([NH2])([NH2])([O]C(C)=O)[O]C(=O)C2(CCC2)C(=O)[O]1` [Complex 3, (OC-6-33)-diacetatodiammine(1,1-cyclobutanedicarboxylato)-platinum(IV)], the “stability of parent compound in whole human blood” value (shortened to “stability of parent compound”) in data set [1] (10 μM, RP-ICP-MS) was “remain stable over 24 hours”.
Regarding `CC[NH][Pt]([Cl])([Cl])([NH]CC)([O]C(=O)CCC(=O)OCC)[O]C(=O)CCC(=O)OCC` [Complex 4, (OC-6-33)-dichloridobis((4-ethoxy)-4-oxobutanoato)bis(ethylamine)platinum(IV)], in data set [2], the “proportion of platinum found in blood cells” value was “around 60%”. For the same compound, the “proportion of platinum found in blood cells” value in data set [2] (listed as Compound 4) was determined as 60%. Besides, in data set [2] (setting [8]), the “drug-related platinum inside blood cells in equilibrium” value is reported as 59.7 ± 0.9% and the “first-order rate constant of accumulation in blood cells” value amounted to 1.2 ± 0.1 h⁻¹. Also, the “proportion of platinum in red blood cells” value in data set [2] (time point 0, ~10 μM in whole human blood) is 30%. Further, in data set [1] (10 μM, RP-ICP-MS), the “stability of parent compound” value is given as “could not be detected any more after 24 hours” and the “platinum(II) metabolites detected in whole human blood” value is on record as “no notable amounts of hydrophilic platinum(II)-metabolites were detected”. The compound also came in with a half-life in blood in data set [1] (first-order kinetic model, whole human blood) of 45.4 ± 3.3 min. Moreover, the “platinum accumulation in SW480 cells” value in data set [3] is reported as “high platinum accumulation”. Moreover, the “anticancer activity in CT-26 model” value in data set [4] is reported as “showed anticancer activity”. For the same compound, the “efficacy in L1210 model” value in data set [5] is “efficacy”.
Consider `CC(=O)[O][Pt]([NH2])([Cl])([Cl])([NH]C1CCCCC1)[O]C(C)=O` [satraplatin], for which the “half-life for the disappearance of the parent compound” value in data set [6] is 6.3 min. Further, in data set [7], the “detection of parent compound in patient's plasma ultrafiltrate” value is “could not be detected any more” and the “number of platinum-containing species in patient's plasma ultrafiltrate” value was “seven”.
On to `O=C1[O][Pt]2([OH])([OH])([NH]C3CCCCC3[NH]2)[O]C1=O` [Complex 1, (OC-6-33)-dihydroxido(1R,2R-diaminocyclohexane)oxalatoplatinum(IV)], for which the “stability of parent compound” value in data set [1] (10 μM, RP-ICP-MS) is listed as “remain stable over 24 hours”.
“(OC-6-33)-diacetato(1R,2R-diaminocyclohexane)oxalatoplatinum(IV) [Complex 2]”: in data set [1] (10 μM, RP-ICP-MS), the “platinum(II) metabolites detected in whole human blood” value is on record as “a significant amount of oxaliplatin could be detected”. In addition, the “species observed in whole human blood” value in data set [1] (over 6 hours incubation, 10 μM, RP-ICP-MS) is given as “only the intact complex was observed”.
